Values after ≈ are worked out from the molar mass of the structure shown. Active and inactive are the calls of the source. The calls are words filed in the database; no cut-off is given here.
Experiments:
Staphylococcus aureus [1] = test: Antibacterial activity against methicillin-resistant Staphylococcus aureus by resazurin-based assay; assay type: functional
Summary of the method: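 MRSA was grown in Luria Broth liquid culture with diluted inoculum, compound added from a DMSO stock. Plates were incubated overnight at 37 °C and scored for visible growth by turbidity or fluorescence, with resazurin as the viability read-out. Tests were run in triplicate within one experiment.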

Escherichia coli [2] = test: Antibacterial activity against Escherichia coli 5746 by resazurin-based assay; assay type: functional
Summary of the method: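 Liquid broth assay in Luria Broth, inoculum plus compound from 0.312 mM DMSO stock. Tested at 5 μM final in triplicate within one experiment. Overnight incubation at 37 °C. Growth read by turbidity or fluorescence, with viability scored using resazurin at 0.002% final.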

HT-29 = test: Cytotoxicity against human HT-29 cells after 24 hrs by MTT assay; assay type: functional, cell-based
Summary of the method: (§1)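 MTT assay with cells seeded at 3 × 10^4 cells/well. Compound taken from 1 mM DMSO stock, diluted 1/200 into medium and left on cells 24 h at 37 °C, 5% CO2. MTT then added at 0.5 mg·mL−1 in phenol red-free MEM for 3 h. Formazan dissolved in DMSO and absorbance read at 570 nm.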

Acinetobacter baumannii = test: Antibacterial activity against Acinetobacter baumannii by resazurin-based assay; assay type: functional
MCF7 = test: Cytotoxicity against human MCF7 cells after 24 hrs by MTT assay; assay type: functional, cell-based; summary of the method: as §1
[3] = Cytotoxicity against human Fa2N-4 cells assessed as growth inhibition at 5 uM after 24 hrs by MTT assay relative to control; assay type: cell-based; settings: read-out: GI
Summary of the method: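 Fa2N4 healthy liver cells seeded at 3 × 10^4 cells/well. Exposed to compound at 5 μM (1 mM DMSO stock diluted 1/200) for 24 h at 37 °C, 5% CO2. Then 0.5 mg·mL−1 MTT for 3 h, formazan dissolved in DMSO, absorbance at 570 nm. Growth inhibition expressed as percent.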

Pseudomonas aeruginosa = test: Antibacterial activity against Pseudomonas aeruginosa by resazurin-based assay; assay type: functional
HepG2 = test: Cytotoxicity against human HepG2 cells after 24 hrs by MTT assay; assay type: functional, cell-based; summary of the method: as §1
Aspergillus fumigatus [4] = test: Antifungal activity against Aspergillus fumigatus by resazurin-based assay in presence of caspofungin enhancer; assay type: functional
Summary of the method: (§2)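 Liquid assay in modified RPMI medium: RPMI-1640, Yeast Nitrogen Base, 1.8% glucose, 40 mM HEPES pH 7.1. Compound added from 0.5 mM solution before inoculum. Tested at 5 μM final in triplicate. Amphotericin B curve (0.5−4 μg·mL−1) run as control. Incubated overnight at 37 °C, then viability scored with resazurin at 0.002% final.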

Aspergillus fumigatus [5] = test: Antifungal activity against Aspergillus fumigatus by resazurin-based assay; assay type: functional; summary of the method: as §2
Staphylococcus aureus [6] = test: Antibacterial activity against methicillin-sensitive Staphylococcus aureus by resazurin-based assay; assay type: functional
Aliivibrio fischeri = test: Toxicity in Vibrio fischeri NRRL B-11177 assessed as reduction in bioluminescence after 15 mins by microtox assay; assay type: organism-based; settings: NRRL B-11177, 0.25 h
Summary of the method: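 Microtox assay with V. fischeri. Samples made up to 500 μg·mL−1 initial in artificial seawater containing 2% acetone, then tested at 45, 22.5, 11.25 and 5.625% of initial, in triplicate. Light loss read after 15 min exposure, γ = (I0/It) − 1. EC50 taken from log γ versus log concentration regression at γ = 1.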

Escherichia coli [7] = test: Antibacterial activity against Escherichia coli 2884 by resazurin-based assay; assay type: functional
A549 = test: Cytotoxicity against human A549 cells after 24 hrs by MTT assay; assay type: functional, cell-based; summary of the method: as §1
[8] = Cytotoxicity against human Fa2N-4 cells after 24 hrs by MTT assay; assay type: cell-based; settings: fa2n-4, 24 h; summary of the method: as §1

| Compound | MIC80 (Staphylococcus aureus [1]) | MIC80 (Escherichia coli [2]) | MIC80 (Acinetobacter baumannii) | MIC80 (Pseudomonas aeruginosa) | MIC80 (Staphylococcus aureus [6]) | MIC80 (Escherichia coli [7]) | other results |
| --- | --- | --- | --- | --- | --- | --- | --- |
| C[C@@H](O)[C@H]1C(=O)N2C(C(=O)O)=C(SCCNC=N)C[C@H]12 [IMIPENEM ANHYDROUS] | 8 µg/mL (≈ 26.7 µM) |  |  |  |  |  |  |
| O=C1C[C@](O)(C(Br)Br)C(Br)=C1Br | 16 µg/mL (≈ 37.4 µM) | 16 µg/mL (≈ 37.4 µM) | 8 µg/mL (≈ 18.7 µM) | > 10 µg/mL | > 32 µg/mL | > 32 µg/mL | Activity (HT-29): inactive; Activity (MCF7): inactive; inhibition at 24 h, 5 µM [3]: 53%; Activity (HepG2): inactive; MIC80 (Aspergillus fumigatus [4]): > 32 µg/mL; MIC80 (Aspergillus fumigatus [5]): > 32 µg/mL; EC50 (Aliivibrio fischeri): 0.07 µg/mL (≈ 0.164 µM); Activity (A549): inactive |
| CO[C@H]1/C=C/O[C@@]2(C)Oc3c(C)c(O)c4c(O)c(c(/C=N/N5CCN(C)CC5)c(O)c4c3C2=O)NC(=O)/C(C)=C\C=C\[C@H](C)[C@H](O)[C@@H](C)[C@@H](O)[C@@H](C)[C@H](OC(C)=O)[C@@H]1C [RIFAMPIN] |  |  | 1 µg/mL (≈ 1.22 µM) |  |  |  |  |
| CO[C@@H]1[C@@H](OC(N)=O)[C@@H](O)[C@H](Oc2ccc3c(O)c(NC(=O)c4ccc(O)c(CC=C(C)C)c4)c(=O)oc3c2C)OC1(C)C [NOVOBIOCIN] |  | 0.1 µg/mL (≈ 0.163 µM) |  |  |  | 0.3 µg/mL (≈ 0.49 µM) |  |
| O=C1C(Br)=C(Br)[C@@](O)(C(Br)Br)[C@@H]1Br | 16 µg/mL (≈ 31.6 µM) | 32 µg/mL (≈ 63.2 µM) | 16 µg/mL (≈ 31.6 µM) | > 10 µg/mL | > 32 µg/mL | > 32 µg/mL | Activity (HT-29): inactive; Activity (MCF7): inactive; Activity (HepG2): inactive; MIC80 (Aspergillus fumigatus [4]): > 32 µg/mL; Activity [8]: Non-toxic; MIC80 (Aspergillus fumigatus [5]): > 32 µg/mL; EC50 (Aliivibrio fischeri): 0.08 µg/mL (≈ 0.158 µM); Activity (A549): inactive |
| CC1(C)S[C@@H]2[C@H](NC(=O)Cc3ccccc3)C(=O)N2[C@H]1C(=O)O [PENICILLIN G] |  |  |  |  | 0.01 µg/mL (≈ 0.0299 µM) |  |  |
| O=C(O)c1cn(C2CC2)c2cc(N3CCNCC3)c(F)cc2c1=O [CIPROFLOXACIN] |  |  |  | 1.5 µg/mL (≈ 4.53 µM) |  |  |  |

From ChEMBL document CHEMBL3297675, “Mahorones, highly brominated cyclopentenones from the red alga Asparagopsis taxiformis” (J Nat Prod, 2014)
